The values that follow come from paper PMC5912169 (Bioorganic & medicinal chemistry letters, 2018).

One test concerns T. brucei (STIB795). Kind of test: In vivo antitrypanosomal activity, T. b. brucei STIB795-Luc mouse model. Details: species or system mice. Particulars: 4 consecutive days. The method in brief: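 Groups of four female NMRI mice were infected ip with 1 × 10⁴ bloodstream-form T. b. brucei STIB795-Luc. Test compound was given ip in water plus 10% DMSO from 3 days post-infection, with an untreated control group. Parasitemia was tracked by live imaging, and moribund mice were euthanized.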

Another test addresses human cathepsin L (Homo sapiens, UniProt P07711). Briefly: Human cathepsin L inhibition. It counts as biochemical. Particulars: from 0.1 μM to 125 μM; 1 hour pre-incubation. The method in brief:
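Human liver-derived cathepsin L (0.58 nM) in 400 mM sodium acetate pH 5.5 with 8 mM DTT, 4 mM EDTA and 0.01% Triton X-100. Pre-incubated 1 h with test compound, then Z-Phe-Arg-AMC (20 μM, concentration as added) in sodium acetate buffer. Substrate cleavage was followed as fluorescence rate (RFU/sec) at 25 °C, λex 355/λem 460 nm.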

Test [1] concerns the target T. brucei cathepsin L (rhodesain) (Trypanosoma brucei rhodesiense, UniProt Q95PM0). Kind of test: Rhodesain inhibition assay. The following applies: 1 hour pre-incubation. It counts as biochemical. The method in brief:
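Rhodesain was expressed in Pichia pastoris and used at 0.8 nM final in 50 mM sodium acetate pH 5.5 with 2 mM DTT and 0.01% Triton X-100. It was pre-incubated 1 h with test compound (20 μM final), then Z-Phe-Arg-AMC (10 μM) was added. Cleavage rate (RFU/sec) was read at 25 °C, λex 355/λem 460 nm. E-64 (10 μM) served as positive control.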

Chain of human cathepsin L (P07711 114-333): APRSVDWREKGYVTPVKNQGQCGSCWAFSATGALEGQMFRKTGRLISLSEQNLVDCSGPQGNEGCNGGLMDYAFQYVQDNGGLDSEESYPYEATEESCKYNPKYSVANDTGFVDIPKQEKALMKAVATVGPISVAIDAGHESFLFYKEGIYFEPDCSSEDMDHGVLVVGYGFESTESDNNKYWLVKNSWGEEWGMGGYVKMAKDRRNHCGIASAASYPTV

With `O=C(Cc1ccc(OC/C=C/S(=O)(=O)c2ccccc2)cc1)Nc1cccc2cccnc12` [Compound 9], the “parasites in infected mice 24 hours posttreatment” value with T. brucei (STIB795) (50 mg/kg/day intraperitoneally) and with T. brucei (STIB795) (100 mg/kg/day intraperitoneally) was “positive for parasites” throughout.

Take `O=C(N[C@H](/C=C/S(=O)(=O)c1ccccc1)CCc1ccccc1)c1cccc2cccnc12` [Compound 27]: at human cathepsin L, the “inhibitory activity against human cathepsin L” value was “inactive”. The “inhibition of rhodesain at 20 μM” value in test [1] is recorded as “completely inactivate”.
